Laboratory results from ChEMBL document CHEMBL3580660, “Synthesis and Biological Evaluation of Novel Olean-28,13β-lactams as Potential Antiprostate Cancer Agents” (J Med Chem, 2015).
Blank lines part the entries; values can stand above or below the compound they belong to. Calls of active or inactive are those of the source. The rule behind the calls is not given here.

How the values were obtained:
DU-145 [1] = experiment: Antiproliferative activity against human DU145 cells at 2 uM after 72 hrs by CCK8 assay; assay type: functional
In short: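 DU-145 screening at single concentration 2 μM for 72 h, proliferation by CCK-8 (cells 5 × 10^3/well in 10% FCS DMEM). Percent inhibition vs untreated, background-corrected; mean ± SD from three independent experiments.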

DU-145 [2] = experiment: Antiproliferative activity against human DU145 cells after 72 hrs by CCK8 assay; assay type: functional, cell-based; settings: DU-145, 72 h
In short: (§1)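 CCK-8 assay: DU-145, H460, Bxpc-3, BEL-7404 and nontumor WPMY-1 cells seeded at 5 × 10^3 cells/well in 10% FCS DMEM overnight, then exposed in triplicate to 0.041−10 μM for 72 h. CCK-8 added for final 30 min, absorbance 450 nm; inhibition relative to medium-only controls after background subtraction; IC50 as concentration giving 50% inhibition.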

[3] = Antiproliferative activity against human BxPC3 cells after 72 hrs by CCK8 assay; assay type: functional, cell-based; settings: BXPC-3, 72 h; in short: as §1
[4] = Antiproliferative activity against human WPMY-1 cells after 72 hrs by CCK8 assay; assay type: functional, cell-based; settings: WPMY-1, 72 h; in short: as §1
[5] = Antiproliferative activity against human H460 cells after 72 hrs by CCK8 assay; assay type: functional, cell-based; settings: NCI-H460, 72 h; in short: as §1
[6] = Antiproliferative activity against human Bel7404 cells after 72 hrs by CCK8 assay; assay type: functional, cell-based; settings: BEL-7404, 72 h; in short: as §1

Compound: CCN1C(=O)[C@]23CCC(C)(C)C[C@H]2[C@]12C(=O)C=C1[C@@]4(C)C=C(C#N)C(=O)C(C)(C)[C@@H]4CC[C@@]1(C)[C@]2(C)CC3
inhibition (DU-145 [1]): Active

Compound: CC1(C)CC[C@]23CC[C@@]4(C)[C@]5(C)CC[C@H]6C(C)(C)C(=O)C(C#N)=C[C@]6(C)C5=CC(=O)[C@@]4([C@@H]2C1)N(CCO)C3=O
inhibition (DU-145 [1]): Active

IC50 (DU-145 [2]): 690 nM
Compound: CC1(C)CC[C@]2(C(=O)n3ccnc3)CC[C@]3(C)[C@H](C(=O)C=C4[C@@]5(C)C=C(C#N)C(=O)C(C)(C)[C@@H]5CC[C@]43C)[C@@H]2C1
IC50 [3]: 1500 nM
IC50 [4]: 2090 nM
IC50 [5]: 420 nM
IC50 [6]: 990 nM

Compound: CN1C(=O)[C@]23CCC(C)(C)C[C@H]2[C@]12C(=O)C=C1[C@@]4(C)C=C(C#N)C(=O)C(C)(C)[C@@H]4CC[C@@]1(C)[C@]2(C)CC3
inhibition (DU-145 [1]): Active

Compound: CC1(C)CC[C@]2(C(=O)NC3CCCCC3)CC[C@]3(C)[C@H](C(=O)C=C4[C@@]5(C)C=C(C#N)C(=O)C(C)(C)[C@@H]5CC[C@]43C)[C@@H]2C1
inhibition at 2 µM (DU-145 [1]; DU-145, 72 h): 53%

Compound: CC1(C)CC[C@]23CC[C@@]4(C)[C@]5(C)CC[C@H]6C(C)(C)C(=O)C(C#N)=C[C@]6(C)C5=CC(=O)[C@@]4([C@@H]2C1)N(CCc1ccccc1)C3=O
inhibition (DU-145 [1]): Active

Compound: CCCCCCN1C(=O)[C@]23CCC(C)(C)C[C@H]2[C@]12C(=O)C=C1[C@@]4(C)C=C(C#N)C(=O)C(C)(C)[C@@H]4CC[C@@]1(C)[C@]2(C)CC3
inhibition (DU-145 [1]): Active

Compound: CCCN1C(=O)[C@]23CCC(C)(C)C[C@H]2[C@]12C(=O)C=C1[C@@]4(C)C=C(C#N)C(=O)C(C)(C)[C@@H]4CC[C@@]1(C)[C@]2(C)CC3
inhibition (DU-145 [1]): Active

IC50 (DU-145 [2]): 960 nM
Compound: CC1(C)CC[C@]23CC[C@@]4(C)[C@]5(C)CC[C@H]6C(C)(C)C(=O)C(C#N)=C[C@]6(C)C5=CC(=O)[C@@]4([C@@H]2C1)N(C(C)(C)C)C3=O
inhibition (DU-145 [1]): Active
IC50 [3]: 660 nM
IC50 [4]: 9600 nM
IC50 [5]: 430 nM
IC50 [6]: 1140 nM

Compound: CCCCN1C(=O)[C@]23CCC(C)(C)C[C@H]2[C@]12C(=O)C=C1[C@@]4(C)C=C(C#N)C(=O)C(C)(C)[C@@H]4CC[C@@]1(C)[C@]2(C)CC3
inhibition (DU-145 [1]): Active
